Assay results collected from several papers.
Compare with care: the assays were run in different laboratories.
Target: Serine/threonine-protein kinase PLK2 (PLK2, Homo sapiens, UniProt Q9NYY3)

Compound | read-out | technique | tested at | remaining binding
CC1CCCN1c1nccc(-c2cnn3ncccc23)n1 (centres unmarked) | binding | – | 1 µM | 100%
CNC(=O)Nc1ccc2c(c1)CC[C@@]21OC(=O)N(CC(=O)N(Cc2ccc(F)cc2)[C@@H](C)C(F)(F)F)C1=O | cell-free assay | competition with immobilised ligand | 1 µM | 91%
CN(C)c1ncc(F)c(-c2cnn3ncccc23)n1 | binding | – | 1 µM | 78%
Nc1ncc2c(n1)-c1c([nH]c3ccc(C#CC4CC4)cc13)CCCC2 | binding | competition with immobilised ligand | 1 µM | 91%
FC(F)(F)c1ccc2c(c1)nc(-c1cccnc1)n2C1CC1 | cell-free assay | competition with immobilised ligand | 1 µM | 94%
CNC(=O)[C@@H]1CC[C@@H](n2c(-c3ccc4cnccc4c3)nc3ccc(C(=O)NCc4cccc(C(N)=O)c4)cc32)C1 | binding | competition with immobilised ligand | 1 µM | 96%
O=C(Nc1c[nH]nc1C(=O)NC1CCNCC1)c1cc(F)cc(F)c1 | binding | competition with immobilised ligand | 1 µM | 92%
CN(c1nccc(-c2cnn3ncccc23)n1)C1CC1 | binding | – | 1 µM | 88%
COc1cnc(Nc2cccc(S(N)(=O)=O)c2)nc1N1CCN(c2ccccc2)C(=O)C1 | binding | competition with immobilised ligand | 1 µM | 80%
COc1ncc2cc3ccccc3nc2c1C#N | cell-free assay | competition with immobilised ligand | 5 µM | 45%
O=C(NCCCN1CCOCC1)c1ccc(Nc2nccc(-c3cc4ccccc4s3)n2)cc1 | binding | competition with immobilised ligand | 1 µM | 44%
CS(=O)(=O)NCC[C@H](NC(=O)c1cncc2c1cnn2-c1ccc(F)cc1)c1ccnc(S(C)(=O)=O)c1 | cell-free assay | competition with immobilised ligand | 1 µM | 100%
c1cnn2ncc(-c3ccnc(N4CCC45COC5)n3)c2c1 | binding | – | 1 µM | 87%
NS(=O)(=O)c1cc(NC(=O)C2(c3ccccc3Cl)CC2)ccc1Oc1cccc(Cl)c1 | cell-free assay | competition with immobilised ligand | 1 µM | 84%
C[C@H]1CCN(c2nccc(-c3cnn4ncccc34)n2)C1 | binding | – | 1 µM | 91%
O=C(c1ccc(Nc2nccc(-c3cc4ccccc4s3)n2)cc1)N1CCC(N2CCCC2)CC1 | binding | competition with immobilised ligand | 1 µM | 96%
CCC(=O)N[C@H]1CC[C@@H](C(=O)N(C)c2ccc(-c3nc4ccccc4o3)cc2)C1 | cell-free assay | competition with immobilised ligand | 1 µM | 96%
CN(C)c1nccc(-c2cnn3ncccc23)n1 | binding | – | 1 µM | 100%
Cc1nc(C2CCN(C(=O)c3ccc(OC(F)(F)F)cc3N)CC2)c2ncc(N3CCN(C)CC3)cc2n1 | cell-free assay | competition with immobilised ligand | 1 µM | 74%
O=C(c1ccc(Nc2ncc(Cl)c(-c3ccc(Cl)s3)n2)cc1)N1CCC(N2CCCC2)CC1 | binding | competition with immobilised ligand | 1 µM | 47%
